Shown are actives, neighbours in structure and some others; about 2.8% of the full set was active somewhere.
PGE2 EP2 inh – human EP2 receptor antagonists, primary screen, TR-FRET cAMP, C6 glioma cells | Prostaglandin E2 receptor EP2 subtype (Homo sapiens), P43116 | C6 glioma cells expressing human EP2; cells stimulated with saturating PGE2 | inhibition, % at 25 µM | 0.52% of 260,000 active;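 active = percent inhibition above 40 after rounding to a whole number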;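 also: rat C6 glioma host cells with rolipram phosphodiesterase inhibitor present; the protocol text gives 20 µM as final concentration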
NPY-Y2 PAM-ag – NPY-Y2 potentiators or agonists, primary screen, cell-based. Neuropeptide Y receptor type 2 (Homo sapiens), P49146. cells expressing NPY-Y2, potentiator/agonist read-out. activation, % at 3.6 µM. 0.45% of 220,000 active. AID 1359, 2008; in the data active = activation above about 27%;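 also: cells stimulated with NPY near EC25 plus isoproterenol at EC100; 0% = vehicle plus submaximal agonist and 100% = vehicle plus saturating agonist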
Target sequence (P49146 whole entry, looked up): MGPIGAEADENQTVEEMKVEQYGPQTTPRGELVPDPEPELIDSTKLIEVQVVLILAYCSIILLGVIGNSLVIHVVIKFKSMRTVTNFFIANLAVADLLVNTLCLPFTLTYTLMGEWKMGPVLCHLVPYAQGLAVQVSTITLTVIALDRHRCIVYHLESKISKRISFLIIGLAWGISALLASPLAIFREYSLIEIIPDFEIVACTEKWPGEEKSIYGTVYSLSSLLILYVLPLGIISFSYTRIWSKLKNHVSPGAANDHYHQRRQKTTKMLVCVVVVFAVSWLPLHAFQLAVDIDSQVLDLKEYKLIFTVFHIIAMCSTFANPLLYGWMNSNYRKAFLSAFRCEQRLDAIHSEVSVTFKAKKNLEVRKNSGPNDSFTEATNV
NPY1 pot ag – NPY-Y1 receptor potentiators or agonists, primary screen, cell-based; Neuropeptide Y receptor type 1 (Homo sapiens), P25929; NPY-Y1 expressing cells, potentiator/agonist activation; activation, % at 3.6 µM; 0.37% of 220,000 active; in the data active = activation above about 33%, passing the limit was not always enough;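 also: cells stimulated with NPY at EC10 then isoproterenol at EC100; 0% = low agonist plus stimulus and 100% = saturating agonist plus stimulus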
NPY-Y2 antag – NPY-Y2 receptor antagonists, primary screen, cell-based | 0.99% of 140,000 active | Neuropeptide Y receptor type 2 (Homo sapiens), P49146 | NPY-Y2 expressing cells, antagonist mode | inhibition, % at 2.7 µM; in the data active = inhibition above about 17%;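 also: 0% = vehicle with agonist challenge and 100% = reference antagonist with challenge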
EP2 mod – EP2 receptor modulators, cAMP readout, primary screen, cell-based, HTRF cAMP, PGE2 stimulation; Prostaglandin E2 receptor EP2 subtype (Homo sapiens), P43116; induction, % at 25 µM; EP2-expressing cells, cAMP HTRF FRET, PGE2 co-stimulation; 0.83% of 260,000 active;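 active = compounds whose cAMP rise, as percent of the full-agonist control response, exceeds 60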;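 also: rat C6 glioma line stably carrying human EP2 under a CMV promoter; the protocol text gives 20 µM as final concentration; 100% = response of wells given 1 µM PGE2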
NPY Y1 blocker – NPY-Y1 receptor antagonists, primary screen, cell-based | Neuropeptide Y receptor type 1 (Homo sapiens), P25929 | HEK293-CNG Y1 cells, membrane potential fluorescence; NPY at EC95, then isoproterenol | inhibition, % at 3.6 µM | 1% of 200,000 active | AID 1040, 2008;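 active = inhibition above the campaign mean inhibition of all tested compounds plus 3 SD, cut at about 20% in these data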;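 also: 0% = DMSO wells given NPY plus isoproterenol and 100% = isoproterenol alone without NPY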
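Assay system: HEK293 Y1/CNG channel cell line; Doses: single compound dose of 3.6 µM, 0.4% DMSO; Timing: dye 3 h, compound 60 min room temperature, stimulation 45 min; Technique: Membrane-potential fluorescent dye readout; Measure: % inhibition of NPY effect.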
* marks the source's active call; other numbers are inactive results; / = not tested or not shown; ! = repeats disagree.

SMILES	PGE2 EP2 inh	NPY-Y2 PAM-ag	NPY1 pot ag	NPY-Y2 antag	EP2 mod	NPY Y1 blocker
O=C1CCC(C(=O)N(Cc2ccco2)C2(C(=O)NC3CCCC3)CCCCC2)N1 (centres undefined)	8	6	-26	23*	9	22*
S=c1[nH]nc(-c2ccco2)n1/N=C/c1cccc(Cl)c1Cl	1	-3	2	4	61*	4
CCOc1ccc(N(C(=O)c2cnsn2)C(C(=O)NC2CCCCC2)c2ccncc2)cc1 (centres undefined)	6	12	-27	20*	-2	34*
CCOC(=O)CSc1nc2ccc(NC(=O)CSc3nnnn3Cc3ccccc3)cc2s1	16	99*	104*	-3	-47	-14
CCOc1ccc2c(c1)-c1c(ssc1=S)C(C)(C)N2C(=O)CSC1=NCCS1	3	40*	49*	-5	23	-9
Cc1ccc(S(=O)(=O)OC2CCN(C)CC2)cc1	56*	/	/	/	-1	/
CC1=NN(C(C#N)c2ccccc2)C(C)(C)C1 (centres undefined)	9	6	10	/	-14	3
Cc1cccc(NC(=S)N(CCN(C)C)Cc2cc3cccc(C)c3[nH]c2=O)c1	13	-12	-53	8	-25	8
NS(=O)(=O)c1ccc(N=Nc2cc3ccccc3c(C(=O)O)c2O)cc1	45*	/	/	/	-7	/
Nc1ccc2nc(SCC(=O)NC34CC5CC(CC(C5)C3)C4)sc2c1	18	/	/	/	-55	/
Cc1ccc(CN2CCSc3ccc(C(=O)NCc4ccccn4)cc32)cc1	9	1	7	/	61*	6
CC(=O)COC(=O)c1cc(-c2ccc(C)cc2)nc2ccccc12	12	-4	-11	/	-47	2
CN(C)CCCN=c1c2ccccc2n(C)c2[nH]c(=O)n(C)c(=O)c12	46*	/	/	/	19	/
O=C(Nc1ccc2oc(-c3ccc(I)cc3)nc2c1)c1cccnc1	11	/	/	/	-12	/
O=C(Nc1ccc(Cl)cc1C(=O)Nc1ccc(Br)cn1)c1ccco1	7	-28	-91	31*	19	21*
CCOC(=O)CSc1nnc(NCC(=O)OC(C)C)c(=O)[nH]1	14	14	26	-7	-27	-11
COCCNC(=O)Cn1cc(/C=C2/C(=O)NC(=O)N(c3ccc4ccccc4c3)C2=O)c2ccccc21	10	/	/	/	-66	/
CCOC(=O)c1c(-c2ccccc2)csc1/N=C/C1C(=O)CCCC1=O	10	-7	-24	1	24	9
Cn1c(SCC(=O)Nc2ccc(N)cc2)nnc1-c1cccnc1	15	/	/	/	1	/
CCCCCc1ccc(-c2ccc(/C=C/C(=O)O)cc2)nc1	5	-3	-3	4	62*	-1
O=C(CCl)Nc1ccccc1Sc1ccccc1	15	-4	18	1	64*	7
COc1ccc(/C=N/NC(=O)c2nc(-c3ccccc3)cc(-c3ccccc3)n2)cc1O	10	-29	-19	11	-18	9
Cc1nc2cc(N3CCC(C)CC3)c(NC(=O)C3CC3)cc2c(=O)n1Cc1ccccc1	12	/	/	/	34	/
CC(=O)n1cc(N(C(=O)CCl)c2ccc(Cl)cc2)c2ccccc21	9	50*	66*	/	-31	/
O=C(Nc1cccc2ccccc12)N1CCCN(c2c(Cl)cncc2Cl)CC1	41*	15	30	/	-61	/
SMILES	PGE2 EP2 inh	NPY-Y2 PAM-ag	NPY1 pot ag	NPY-Y2 antag	EP2 mod	NPY Y1 blocker
CCC1CCCCN1C(=O)c1cnn2c(C(F)F)cc(-c3ccc(C)cc3)nc12 (centres undefined)	7	/	/	/	-52	/
Cc1cc(SCC(=O)N/N=C/c2ccc(O)c(O)c2O)c(C)cc1Br	5	4	1	-1	-3	-2
Cc1cc(C(C)(C)C)oc1C(=O)N(CC(=O)NC1CCCC1)Cc1ccccc1Cl	7	-20	-31	27*	-5	26*
CC(CO)(CO)N=Cc1cc(I)cc(I)c1O	44*	/	/	/	39	/
Nc1ncnc(Nc2ccc(F)cc2)n1	7	5	-3	0	18	-3
O=C(N/N=C/c1ccccn1)c1cc(-c2ccc3ccccc3c2)n[nH]1	51*	0	-29	1	-9	0
CC(C)C(=O)N1CCN(c2ccc(NC(=O)COc3ccccc3[N+](=O)[O-])cc2)CC1	44*	-6	-14	/	-34	3
COc1ccc2[nH]c(=O)c(CN(CCO)C(=S)Nc3ccc(F)cc3)cc2c1	19	/	/	/	-61	/
Cc1cc(-c2ccccc2)c2c(n1)sc1c(O)cc(=O)[nH]c12	18	1	-1	/	27	/
Cc1cccc2cc(C(c3nnnn3C3CCCCC3)N3CCc4ccccc43)c(=O)[nH]c12 (centres undefined)	4	/	/	/	108*	/
Nc1sc2c(c1C(=O)c1ccc(Cl)cc1)CCC2	15	/	/	/	83*	/
Cn1c(=O)[nH]c(=O)c2c1nc(NC1CCCCC1)n2Cc1ccccc1	9	1	7	0	61*	-6
C[C@@]12C[C@H](O)[C@@H]3[C@H](CCC4=CC(=O)CC[C@]43C)[C@H]1CC[C@H]2c1csc(N)n1	66*	/	/	/	-24	/
CC(C)c1cc(C(F)(F)F)nc(NNc2nc(C(C)C)cc(C(F)(F)F)n2)n1	48*	/	/	/	42	/
CN(CCO)c1cc(NCCCN2CCC(Cc3ccccc3)CC2)c2nonc2c1[N+](=O)[O-]	6	29*	51*	/	-21	-2
Cc1cccc2cc(CN(Cc3ccc4c(c3)OCO4)C(=O)Nc3ccc(F)cc3)c(=O)[nH]c12	11	/	/	/	36	/
O=C(Cc1cc(=O)oc2cc(O)ccc12)NCC1CCC(C(=O)O)CC1 (centres undefined)	12	4	-9	1	64*	4
COc1cccc(C(=O)N2CCN(Cc3ccc(OC)c(OC)c3OC)CC2)c1	11	/	/	/	20	/
Oc1ccccc1/C=N/Nc1ccnc(SCc2ccccc2)n1	9	-1	-20	0	6	10
N#Cc1c(NC(=O)C(F)(F)F)sc2c3c(=O)c4ccccc4c(=O)c=3oc3ccccc3c12	42*	/	/	/	-6	/
CCCNC(=O)c1nnsc1S(=O)c1ccc(Cl)cc1 (centres undefined)	69*	7	13	/	-74	-4
Cc1ccc(CNn2c(C)n[nH]c2=S)cc1	11	/	/	/	-7	/
COc1cc(OC)cc(-c2nnc(SCC(=O)N3c4ccccc4Sc4ccccc43)o2)c1	13	0	12	3	61*	-9
